Results on 35 compounds are retold here after ChEMBL document CHEMBL1150301, “Structure-activity relationship studies on N'-aryl carbohydrazide P2X7 antagonists” (J Med Chem, 2008).

The target in data set [1] is T1, P2X purinoceptor 7 (Homo sapiens, UniProt Q99572).
T1 sequence (Q99572 whole entry): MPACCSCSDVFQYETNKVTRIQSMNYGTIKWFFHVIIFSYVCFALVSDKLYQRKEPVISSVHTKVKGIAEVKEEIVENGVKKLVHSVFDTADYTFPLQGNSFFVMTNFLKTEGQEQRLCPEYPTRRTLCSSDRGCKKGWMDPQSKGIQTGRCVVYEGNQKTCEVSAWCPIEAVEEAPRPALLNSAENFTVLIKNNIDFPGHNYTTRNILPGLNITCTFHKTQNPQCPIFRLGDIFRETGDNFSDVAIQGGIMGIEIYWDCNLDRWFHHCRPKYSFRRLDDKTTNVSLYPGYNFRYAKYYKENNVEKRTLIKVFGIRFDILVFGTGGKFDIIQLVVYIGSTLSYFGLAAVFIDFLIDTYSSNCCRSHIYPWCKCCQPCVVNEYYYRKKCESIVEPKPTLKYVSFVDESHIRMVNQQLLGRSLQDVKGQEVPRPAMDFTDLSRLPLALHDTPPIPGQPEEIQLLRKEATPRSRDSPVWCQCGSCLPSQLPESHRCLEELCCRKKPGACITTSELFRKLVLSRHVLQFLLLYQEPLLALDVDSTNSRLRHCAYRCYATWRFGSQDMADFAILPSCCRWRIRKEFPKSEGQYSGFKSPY
Description: Antagonist activity at human recombinant P2X7 receptor expressed in human 1321N1 cells assessed as benzoyl-ATP-induced calcium flux by FLIPR assay. The format is functional, cell-based. The method in brief: (§1)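 The human or rat P2X7 was stably transfected into 1321N1 astrocytoma cells, which lack endogenous P2X function. Cells were loaded with Fluo-4 and given a 5 min antagonist pretreatment before BzATP challenge. Ca2+ flux was read on FLIPR. Results are pIC50 ± SEM, n = 2, or ≥3 where marked.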
(Calcium assays in cells follow changes in intracellular calcium, usually with a dye or a luminescent sensor.)

In data set [2] the target is T2, P2X purinoceptor 7 (Rattus norvegicus, UniProt Q64663).
T2 sequence (Q64663 whole entry): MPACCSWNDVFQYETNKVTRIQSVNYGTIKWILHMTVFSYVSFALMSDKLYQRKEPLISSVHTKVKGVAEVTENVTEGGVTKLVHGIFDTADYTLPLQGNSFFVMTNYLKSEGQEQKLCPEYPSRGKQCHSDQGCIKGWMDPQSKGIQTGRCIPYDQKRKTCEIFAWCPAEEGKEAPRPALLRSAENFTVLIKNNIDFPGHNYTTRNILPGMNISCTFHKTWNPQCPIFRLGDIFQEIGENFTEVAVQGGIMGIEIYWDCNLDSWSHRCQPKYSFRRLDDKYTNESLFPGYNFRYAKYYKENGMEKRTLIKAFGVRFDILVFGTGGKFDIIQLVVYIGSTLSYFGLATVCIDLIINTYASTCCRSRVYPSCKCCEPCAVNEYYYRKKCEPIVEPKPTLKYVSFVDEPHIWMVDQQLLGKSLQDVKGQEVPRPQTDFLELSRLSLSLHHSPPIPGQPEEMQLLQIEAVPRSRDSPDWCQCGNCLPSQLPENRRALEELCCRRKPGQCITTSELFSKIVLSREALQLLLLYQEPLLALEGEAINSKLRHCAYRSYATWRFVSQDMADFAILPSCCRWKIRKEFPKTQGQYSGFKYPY
The data set is described as follows: Antagonist activity at rat recombinant P2X7 receptor expressed in human 1321N1 cells assessed as benzoyl-ATP-induced calcium flux by FLIPR assay. Format: functional, cell-based. A digest of the protocol:
as §1

In data set [3] the test system is Rattus norvegicus. Description: Half life in rat at 5 umol/kg, ip. Format: ADME, organism-based. The settings on record: in vivo. A digest of the protocol: (§2)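 Rats were dosed iv or ip at 5 µmol/kg in 10% DMSO/90% PEG. Plasma PK parameters were derived: Vβ, Clp, Cmax, Tmax, AUC, t1/2 and F.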
The test system of data set [4] is Rattus norvegicus. The data set is described as follows: Reversal of neuropathic pain in L5/L6 spinal nerve tight ligation rat model assessed as paw withdrawal threshold at 30 to 300 umol/kg, ip relative to contralateral paw. Format: functional. The method in brief:
(§3)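 L5/L6 spinal nerve tight ligation was done 7–14 days before testing. Mechanical allodynia was measured with von Frey filaments before dosing, and rats with threshold <5 g were kept. Rats were retested 30 min after ip dosing at 30–300 µmol/kg. Reversal on the ipsilateral side was expressed relative to the contralateral side, and ED50 was derived.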

The nature of data set [5]: Bioavailability in rat at 5 umol/kg, ip. The format is ADME, organism-based. The settings on record: in vivo. A digest of the protocol: as §2
The subject of data set [6] is Rattus norvegicus. The data set is described as follows: AUC in rat at 5 umol/kg, iv. Conditions: in vivo. Format: ADME, organism-based, Plasma. A digest of the protocol:
as §2

Data set [7] in a line: Half life in rat at 5 umol/kg, iv. The format is ADME, organism-based. The settings on record: in vivo. The method in brief:
as §2

The test system of data set [8] is Rattus norvegicus. The data set is described as follows: Tmax in rat at 5 umol/kg, ip. Conditions: in vivo. Format: ADME, organism-based. The method in brief:
as §2

In data set [9] the test system is Rattus norvegicus. The data set is described as follows: Cmax in rat at 5 umol/kg, ip. Format: ADME, organism-based. Set-up: dose 5 umol/kg, route intraperitoneal. The settings on record: in vivo. The method in brief:
as §2

Data set [10] in a line: Volume of distribution at terminal phase in rat at 5 umol/kg, iv. Format: ADME, organism-based. Conditions: in vivo, read-out: Vbeta. The method in brief: as §2
Data set [11] deals with Rattus norvegicus. Description: AUC in rat at 5 umol/kg, ip. The format is ADME, organism-based, Plasma. The settings on record: in vivo. The method in brief:
as §2

Data set [12] deals with Rattus norvegicus. Description: Reversal of neuropathic pain in ip dosed L5/L6 spinal nerve tight ligation rat model assessed as paw withdrawal threshold. Format: functional. A digest of the protocol: as §3
Data set [13] concerns the target T1, P2X purinoceptor 7. The data set is described as follows: Antagonist activity at human recombinant P2X7 receptor expressed in differentiated human THP1 cells assessed as inhibition of benzoyl-ATP-induced IL1-beta release by ELISA. Format: functional, cell-based, THP-1. A digest of the protocol: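 THP-1 cells were differentiated with LPS and IFNγ. Compound was present while cells were stimulated with BzATP for 30 min. Released IL-1β was quantified by ELISA kit. Results are given as pIC50.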
A general note: In an ELISA, binding on a coated surface is turned into a signal by an enzyme label.

With `Cc1ccccc1NNC(=O)CC1CCCCC1`, the IC50 is 38.9 nM in data set [1] and 151 nM in data set [2].

Take `O=C(NNc1cccnc1)C12CC3CC(CC(C3)C1)C2`: the IC50 is 832 nM in data set [1] and 977 nM in data set [2].

Consider `Cc1ccccc1NNC(=O)C1(c2ccccc2)CCCC1`, for which the figures for the IC50 in data set [1] and in data set [2] were 132 nM and 151 nM, respectively.

Regarding `Cc1ccccc1NNC(=O)C12CC3CC(CC(C3)C1)C2`, the results for the IC50 in [1] and in data set [2] were 11.7 nM and 28.2 nM, respectively.

Turning to `COc1ccc(NNC(=O)C23CC4CC(CC(C4)C2)C3)cc1`, the IC50 in [1] was 977 nM; in data set [2], 2450 nM.

`O=C(NNc1cccc2ncccc12)C1(c2ccccc2F)CCCCC1`: the IC50 is 191 nM in data set [1] and 324 nM in data set [2].

`O=C(NNc1ccc(Cl)cc1Cl)C12CC3CC(CC(C3)C1)C2`: in [1], the IC50 was 372 nM. The pIC50 in data set [2] (1321-n1) is recorded as above 5.

On to `Cc1ccccc1NNC(=O)C1(C)CCCCC1`, for which the 50% inhibitory concentration (IC50) was 70.8 nM in data set [1] and 148 nM in [2].

In the case of `CC1(C(=O)NNc2cccc3ncccc23)CC2C=CC1C2` (stereo not drawn), the IC50 was 18.6 nM in data set [1] and 31.6 nM in data set [2].

Turning to `CC1(C)C(C(=O)NNc2cccc3ncccc23)C1(C)C`, the IC50 in [1] is 200 nM; in [2], 155 nM.

`Cc1ccccc1NNC(=O)CCC(C)C`: the figures for the IC50 in data set [1] and in data set [2] were 148 nM and 339 nM, respectively.

`O=C(CC12CC3CC(CC(C3)C1)C2)NNc1cccc2ncccc12`: the IC50 in data set [1] was 57.5 nM; in data set [2], 603 nM.

In turn, `O=C(NNc1cccc2ncccc12)C12CC3CC(CC(C3)C1)C2` displayed a t1/2 in data set [3] of 36 min. The Activity in data set [4] was 68%. This compound gave a bioavailability in [5] of 42%. The AUC in data set [6] is 940 ng·h/mL; in data set [11] it was 390 ng·h/mL. Moreover, the IC50 was 10.2 nM in [1], 44.7 nM in [2] and 5.01 nM in data set [13]. The compound also showed a half-life in [7] of 24 min. Also, the Tmax in data set [8] is 30 min. The same compound had a Cmax in data set [9] of 440 ng/mL. Also, in data set [10], the Vd worked out at 0.9 L/kg. In data set [12], the ED50 stood at 92 µmol/kg.

As to `O=C(NNc1ccccc1)C12CC3CC(CC(C3)C1)C2`, the figures for the IC50 in data set [1] and in data set [2] were 110 nM and 275 nM, respectively.

With `Cc1ccccc1NNC(=O)C1CCCCC1`, the IC50 was 174 nM in data set [1] and 245 nM in data set [2].

As to `O=C(NNc1cccc2ncccc12)C12CC3CC(CC(O)(C3)C1)C2`, the IC50 in data set [1] was 275 nM; in data set [2], 2240 nM.

For `CCCCCCC(=O)NNc1ccccc1C`, the results for the IC50 in data set [1] and in [2] were 407 nM and 195 nM, respectively.

With `Cc1ccc(C)c(NNC(=O)C23CC4CC(CC(C4)C2)C3)c1`, the IC50 in data set [1] is 57.5 nM; in data set [2] it was 135 nM.

Take `O=C(NNc1cccc2ncccc12)C1(c2cccc(F)c2)CCCCC1`: the half-maximal inhibitory concentration (IC50) in data set [1] was 141 nM; in data set [2], 257 nM.

Turning to `CC1(C)C2CCC1(C(=O)NNc1cccc3ncccc13)C(=O)C2` (stereo not drawn), the IC50 in [1] is 1380 nM; in data set [2] it was 1510 nM.

Take `O=C(NNc1cccc2ncccc12)C1(c2ccc(F)cc2)CCCCC1`: the IC50 in data set [1] is 70.8 nM; in [2], 174 nM.

`O=C(NNc1cccc2cnccc12)C12CC3CC(CC(C3)C1)C2`: the figures for the IC50 in data set [1] and in data set [2] were 33.9 nM and 151 nM, respectively.

`O=C(NNc1ccccn1)C12CC3CC(CC(C3)C1)C2`: the IC50 in data set [1] is 219 nM; in [2] it was 427 nM.

With `CC1CCC(C)(C(=O)NNc2cccc3ncccc23)C1(C)C` (stereo not drawn), the IC50 is 27.5 nM in data set [1] and 123 nM in data set [2].

As to `O=C(NNc1ccc(F)cc1)C12CC3CC(CC(C3)C1)C2`, the IC50 is 282 nM in [1] and 1070 nM in data set [2].

Consider `O=C(NNc1ccccc1Cl)C12CC3CC(CC(C3)C1)C2`, for which the IC50 in data set [1] was 11.5 nM; in data set [2] it was 33.9 nM.

As for `O=C(NNc1cccc2ncccc12)C12CC3CC(CC1C3)C2`, the values for the IC50 in data set [1], in [2] and in data set [13] were 27.5 nM, 52.5 nM and 158 nM, respectively.

Consider `O=C(NNc1cccc(Cl)c1Cl)C12CC3CC(CC(C3)C1)C2`, for which the IC50 is 34.7 nM in [1] and 51.3 nM in data set [2].

On to `COc1ccc(C2(C(=O)NNc3cccc4ncccc34)CCCCC2)cc1`, for which the IC50 in data set [1] was 52.5 nM; in [2], 51.3 nM.

Turning to `O=C(NNc1cccc2nc(Cl)ccc12)C12CC3CC(CC(C3)C1)C2`, the IC50 in [1] is 51.3 nM; in [2], 174 nM.

Consider `CCC12CC3CC(C1)CC(C(=O)NNc1cccc4ncccc14)(C3)C2`, for which the IC50 in [1] is 22.9 nM; in data set [2], 145 nM.

As to `Cc1ccccc1NNC(=O)C1CCCCCC1`, the values for the IC50 in data set [1] and in data set [2] were 33.9 nM and 49 nM, respectively.

For the compound `O=C(NNc1cccc2ncccc12)C12CC3CC(CC(Cl)(C3)C1)C2`, the IC50 in data set [1] was 10.2 nM; in data set [2] it was 35.5 nM; in [13], below 1 nM.

Regarding `O=C(NNc1ccccc1F)C12CC3CC(CC(C3)C1)C2`, the IC50 is 39.8 nM in data set [1] and 204 nM in data set [2].

On to `O=C(NNc1cccc(F)c1)C12CC3CC(CC(C3)C1)C2`, for which the figures for the IC50 in data set [1] and in [2] were 324 nM and 468 nM, respectively.

Usually IC50 stands for the concentration at which inhibition is half-maximal. The pIC50 is the IC50 on a negative log10 scale, so that one unit is a factor of ten. One may read the bioavailability as the share of a dose that reaches the circulation, judged against a reference dose that is usually intravenous. By AUC is commonly meant concentration integrated over time. Read a high AUC as high exposure. The term half-life denotes how long it takes for the measured level to halve. A high value points to slow loss. Broadly, the Tmax is the time from dosing to the highest level. By Cmax is commonly meant the maximum level reached in the sampled fluid or tissue. As a reminder, the ED50 is the dose that gives a 50% effect, or the effect in half of the subjects.
